Reference: paper PMC3867294 (Biochemical and biophysical research communications, 2013)

Tests used:
[1] = test system: LPS-mediated inflammation in rats; assay type: in vivo; conditions: n=3 rats/group
[2] = test system: LPS-mediated inflammation in rats; assay: Protocol 1: plasma cytokines; assay type: in vivo, Sprague-Dawley rats
[3] = test system: liver inflammation in endotoxemic rats; assay: Liver histology; assay type: in vivo, Sprague-Dawley rats; conditions: 2.5 mg/kg mR18L i.p. without LPS; H&E sections; n=3
Method in brief: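 Male Sprague-Dawley rats received test compound 2.5 mg/kg i.p., with or without LPS 5 mg/kg i.p. one minute before, and were killed at 2 h. Liver was formalin-fixed, paraffin-embedded, cut at 5 μm and H&E-stained. A blinded pathologist scored it subjectively. Segmented neutrophils were counted at x40, 30 fields from 10 random portal areas. n=3 control, n=4 LPS groups.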

iNOS (NOS2) in rat liver = assay: iNOS expression in liver tissue by immunoblotting; assay type: in vivo, Sprague-Dawley rats; conditions: 2.5 mg/kg mR18L with 5 mg/kg LPS; 2h post LPS; immunoblot, n=6 in LPS groups; P<0.05 vs LPS alone
[4] = test system: endotoxin activity of LPS; assay: Endotoxin activity in rat plasma by LAL assay, protocol 1; assay type: in vivo, Sprague-Dawley rats; conditions: 2h post 5 mg/kg LPS and 2.5 mg/kg mR18L, n=5-7/group, P<0.05 vs LPS alone
Method in brief: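 Adult male Sprague-Dawley rats (322±8 g) got E. coli 026:B6 LPS at 5 mg/kg i.p. and, one minute later, test compound at 2.5 mg/kg i.p. at a different site. Rats were killed at 2 h and the plasma was frozen. Endotoxin activity was read by kinetic-colorimetric LAL assay, n=5–7/group. Groups were compared by one-way ANOVA with Bonferroni, mean±SEM.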

[5] = test system: LPS-mediated inflammation in rats; assay: Protocol 2: mR18L one hour post LPS, rat plasma at 6h post LPS; assay type: in vivo, Sprague-Dawley rats; conditions: 2.5 mg/kg mR18L one hour post 5 mg/kg LPS
Method in brief: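 Rats got LPS (E. coli 026:B6, 5 mg/kg i.p.), then test compound 2.5 mg/kg one hour later; n=5/group. Plasma was taken at baseline and 6 h. Measures: cholesterol and triglycerides by kit; IL-6 and IL-10 by ELISA; endotoxin by kinetic LAL. PON1 was read as paraoxon-driven 4-nitrophenol release at 405 nm. Tests: paired t-test vs baseline, unpaired vs LPS.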

[6] = test system: atherosclerosis and plasma cholesterol in mouse models; conditions: oral and intravenous administration; cited from earlier work
[7] = cited from earlier work
hepatocytes = conditions: in-vitro; cited from earlier work
[8] = 2.5 mg/kg mR18L i.p. one minute post 5 mg/kg LPS, 2h post LPS, n=5-7 rats/group

Substance: Ac-GFRRFLGSWARIYRAFVG-NH2 [mR18L, Ac-G-F-R-R-F-L-G-S-W-A-R-I-Y-R-A-F-V-G-NH2]
- tolerance to mR18L ([1]; 1, 2.5 and 5 mg/kg mR18L i.p. one minute post 5 mg/kg LPS i.p.): All rats demonstrated tolerance
- LPS-mediated plasma elevation of TNF-α ([1]; starting at the lowest tested dose of 1 mg/kg mR18L i.p., 5 mg/kg LPS): significantly reduced
- LPS-mediated elevation of plasma IL-6 [2, 8]: significantly reduced
- LPS-mediated elevation of plasma TNF-α [2, 8]: significantly reduced
- plasma anti-inflammatory cytokine IL-10 [2, 8]: without significantly reducing
- normal levels of TNF-α, IL-6 and IL-10 in rat plasma, mR18L administered alone ([2]; 2.5 mg/kg mR18L i.p. without LPS, 2h, n=5 rats/control group): no effects
- liver morphology and histology, mR18L alone [3]: normal morphological and histological features without signs of inflammation or tissue damage
- LPS-mediated iNOS elevation in liver (iNOS (NOS2) in rat liver): reduced
- endotoxin activity in plasma of LPS-treated rats [4]: significantly reduced
- increase of plasma PON1 activity in LPS-treated rats ([5]; n=5, P<0.05 vs baseline): 15%
- LPS-mediated elevation of plasma triglyceride ([5]; n=5 rats/group): reduced
- plasma cholesterol ([5]; n=5 rats/group): not affecting
- reduction of plasma levels of IL-6 ([5]; n=5 rats/group, vs LPS): 57%
- reduction of plasma levels of IL-10 ([5]; n=5 rats/group, vs LPS): 38%
- increase of IL-10 to IL-6 ratio ([5]; not shown): 24%
- reduction of plasma endotoxin activity ([5]; LAL assay, n=5 rats/group, vs LPS): 30%
- atherosclerotic lesion formation [6]: inhibited
- plasma cholesterol levels, mainly VLDL [6]: decreased
- lytic properties relative to 18L [7]: substantially reduced lytic properties
- uptake of atherogenic lipoproteins by hepatocytes (hepatocytes): able to enhance uptake
